Hits are enriched below; roughly 4.6% of the tested compounds scored in any of these assays.
APP 5'UTR act: activates APP 5'UTR luciferase reporter | SH-SY5Y APP 5'UTR luciferase reporter, luminescence; zero percent = DMSO vehicle wells | activation, % at 2 µM | AID 1276 | 1% of 190,000 active;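 active means activation above a set limit, based on mean plus 3 SD of controls, cut at about 140% in these data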
MDM2 E3 inh: blocks human Mdm2 ubiquitin ligase activity; Q00987; cell-based MDM2 ubiquitination luciferase reporter, 2 h; 0 = plate control, 100 = twice control, blank-subtracted; signal enhancement, % at 5 µM; 0.11% of 210,000 active;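 active means signal enhancement of 30% or more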;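 further: luminescence tracks abundance of the self-degrading MDM2-luciferase fusion protein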
Target sequence (Q00987 whole entry, looked up, the tested form may be a part): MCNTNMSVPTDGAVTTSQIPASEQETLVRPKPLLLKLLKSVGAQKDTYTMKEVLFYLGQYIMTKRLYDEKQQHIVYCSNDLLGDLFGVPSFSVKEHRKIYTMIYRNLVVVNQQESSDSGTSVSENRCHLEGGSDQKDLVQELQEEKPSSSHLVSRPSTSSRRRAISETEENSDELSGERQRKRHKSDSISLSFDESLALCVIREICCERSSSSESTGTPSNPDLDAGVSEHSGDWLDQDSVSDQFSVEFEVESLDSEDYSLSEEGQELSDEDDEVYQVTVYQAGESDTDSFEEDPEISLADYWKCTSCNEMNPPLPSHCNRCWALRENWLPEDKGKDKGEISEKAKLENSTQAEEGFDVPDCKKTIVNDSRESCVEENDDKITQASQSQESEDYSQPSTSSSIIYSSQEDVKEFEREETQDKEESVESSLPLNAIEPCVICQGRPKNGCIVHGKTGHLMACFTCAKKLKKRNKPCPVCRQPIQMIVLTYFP
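Material: Stable MDM2–luciferase fusion reporter cells | Amount: 2000 cells seeded into each well | Dosing: One concentration, 5 µM, with 0.2% DMSO | Incubation: 4 h cell settling then 2 h compound exposure, 37 °C | Measured by: Luciferase luminescence | Read-out basis: % enhancement relative to plate controls after blank subtraction | Benchmarks: Control and blank well means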
Wee1 stabilizer: human Wee1 degradation inhibition, primary screen; HeLa Luc-Wee1K328M stability, luciferase luminescence; 100% = proteasome inhibitor MG132 effect; reporter increase, % at 5 µM; 1.2% of 220,000 active;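 active means activation above the mean of all tested compounds plus 3 SD, set per screening run, cut at about 8.8% in these data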;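 further: cells exposed to compound for 20 h before luminescence read; 0% = DMSO alone and 100% = MG132 at 30 µM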
STAT1 activator: STAT1 signaling activation; NIH 3T3 STAT1-luciferase reporter, IFN-gamma, luminescence; 100% = IFN-gamma alone, no compound; activation (% of control), % at 5.5 µM; 2.6% of 200,000 active; AID 932;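 active means activation above the screen-wide mean activation plus 3 SD, cut at about 130% in these data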;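 further: raw ratio to IFN-gamma control signal so 100% means no change and 0% no light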
p97 ATPase inh: human p97 ATPase inhibition; P55072; recombinant p97 ATPase, Kinase-Glo ATP luminescence, 3 h; inhibition, % at 8 µM; 0.42% of 220,000 active; AID 1481; in the data active means inhibition above about 15%;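 further: 0% = DMSO vehicle and 100% = wells lacking enzyme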
NF-kB neuron act: raises NF-kB expression in human neuronal cells | NF-kB reporter expression; hits give high values | fold change at 12.5 µM | 1.6% of 190,000 active; in the data active means fold change above about 3.3
p97 confirm: confirmation of human p97 ATPase inhibitors. shares compounds with p97 ATPase inh. recombinant p97 ATPase, Kinase-Glo ATP luminescence. inhibition, % at 8 µM. 44% of 760 active. AID 1517;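 active means percent inhibition of p97 ATPase above a set limit, the primary screen's mean plus 3 SD, cut at about 15% in these data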;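 further: 0% = DMSO wells and 100% = wells lacking p97 protein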
Starred values were filed as active, the others as inactive; · = no result shown.

SMILES	APP 5'UTR act	MDM2 E3 inh	Wee1 stabilizer	STAT1 activator	p97 ATPase inh	NF-kB neuron act	p97 confirm
COc1ccc(OC)c2sc(NC(=O)CCS(=O)(=O)c3ccccc3)nc12	8	·	-2	87	19*	·	25*
O=C1OC(c2ccccc2)=N/C1=C/c1cccc(OC(=O)c2cccs2)c1	15	·	-2	101	5	·	·
O=C(Nc1cccc(C(F)(F)F)c1)C1CCCO1 (centres undefined)	-12	1	1	97	6	1.3	·
COc1cccc(C(=O)NCc2ccc3c(c2)cc(C)n3C)c1	-12	-22	-2	107	20*	1	8
COc1ccc(-c2cc(N)n(S(=O)(=O)c3c(F)c(F)c(F)c(F)c3F)n2)cc1OC	16	-22	-3	106	22*	1.2	26*
NS(=O)(=O)c1ccc(NS(=O)(=O)c2cccs2)cc1	-1	-10	-2	101	2	1.1	·
COC(=O)c1cccc(NC(=O)c2ccccc2)c1	·	-7	3	·	-4	·	·
O=C(CC1C(=O)NCCN1Cc1c(F)cccc1Cl)NCCCn1cccn1 (centres undefined)	·	-95	-2	·	6	·	·
CC1=NN(c2ccccc2)C(=O)/C1=C\c1ccc(Oc2ccc([N+](=O)[O-])cc2[N+](=O)[O-])cc1	2	-5	0	90	23*	1.6	9
O=C(CN1CCCCC1)Nc1ccccc1Oc1ccccc1	·	4	-3	·	3	·	·
O=C(CCCN1C(=O)/C(=C/c2ccco2)SC1=S)Nc1cccc(C(=O)O)c1	·	-9	-2	·	33*	·	7
CCC(C)c1ccc(C2C3=C(Nc4nc(N)[nH]c(=O)c42)c2ccccc2C3=O)cc1 (centres undefined)	·	-5	1	·	15*	·	5
CC(C)c1ccc(OCC(=O)NC2=NCCS2)cc1	26	-25	4	126	2	1.5	·
CC(C)Cn1c(N)c(C(=O)CSc2cc(Cl)ccc2Cl)c(=O)n(C)c1=O	11	1	-1	100	1	0.31	·
Cc1[nH][nH]c(=O)c1C(c1ccc(-c2ccccc2C(=O)O)o1)c1c(C)[nH][nH]c1=O	4	-7	-3	110	22*	1	24*
Cc1cc(/C=N/NC(N)=S)c(O)c(/C=N/NC(N)=S)c1	·	-13	1	·	19*	·	20*
Brc1ccc2c(c1)OCCOCCOc1cc(Br)ccc1OCCOCCOCCO2	-9	-20	-1	95	1	0.51	·
C=CCn1c(SCC(=O)NC23CC4CC(CC(C4)C2)C3)nc2cc(C(=O)O)ccc2c1=O	-5	2	-2	96	4	1.2	·
Cn1c(-c2ccc(N)cc2)nc2ccccc21	47	-4	-2	109	-4	2	·
CCCCC(=O)NC(=S)Nc1cc(C(=O)O)ccc1OC	-1	-5	-3	94	18*	1.3	10
O=c1oc2ccccc2c2oc3cc(O)c(O)cc3c12	·	-16	2	·	19*	·	22*
COc1cc(-n2c3nc4ccccc4nc3c3c(=O)n(Cc4ccco4)cnc32)cc(OC)c1OC	-6	·	2	101	3	·	·
CCC(=O)NNc1nc2c(C)cc(C)cc2s1	9	-24	4	105	15*	1.1	6
COc1ccc(N2C(=O)C3C(c4ccc(OC)cc4O)NC(Cc4ccccc4)(C(=O)O)C3C2=O)cc1 (centres undefined)	6	-8	1	99	18*	0.99	7
CC(C(=O)c1ccc(-c2ccccc2)cc1)[n+]1cccc(NC(=O)c2ccccc2)c1 (centres undefined)	·	-2	5	·	20*	·	18*
SMILES	APP 5'UTR act	MDM2 E3 inh	Wee1 stabilizer	STAT1 activator	p97 ATPase inh	NF-kB neuron act	p97 confirm
O=C(c1c[nH]c(C(=O)N2CCN(c3ccccc3F)CC2)c1)c1cccc(Cl)c1Cl	-57	-10	-1	96	-2	0.68	·
COCCCNC(=O)C1CCCN(S(C)(=O)=O)C1 (centres undefined)	-17	-6	1	102	2	0.99	·
COc1ccc(Nc2nc3ccccc3nc2NS(=O)(=O)c2cccs2)c(OC)c1	·	-15	-2	·	24*	·	29*
CN1CCN(C(=O)C2=C[C@@H](c3ccccc3)C[C@@H](OCc3ccc(CO)cc3)O2)CC1	3	·	-1	95	1	1	·
O=C(CSc1ccsc1[N+](=O)[O-])N1CCN(c2ccccn2)CC1	-11	-16	0	95	18*	1.1	8
Cc1[nH][nH]c(=O)c1C(c1c(C)[nH][nH]c1=O)c1cn(Cc2ccccc2Cl)c2ccccc12	-49	-1	0	104	20*	0.81	20*
Cc1cc(SCC(=O)Nc2ccc(O)cc2)n2nc(C)c(-c3ccccc3)c2n1	·	-7	1	·	24*	·	8
CCOC(=O)C1=C(C)OC2(O)c3ccccc3C(=O)C12O (centres undefined)	·	-4	4	·	17*	·	27*
Cn1ncc(Br)c1C(=O)Nc1cccc(C(F)(F)F)c1	·	-11	-4	·	-4	·	·
COc1ccc2c(c1)Cc1sc(NC(=O)c3ccccc3)nc1-2	29	-12	2	134*	18*	1.4	2
CC(C)(C)c1ccc(OCc2ccc(C(=O)NCc3cccnc3)o2)cc1	86	10	1	121	0	1.4	·
COC(=O)c1cc(=O)n2c(sc3ccccc32)c1C#N	·	-1	-2	·	-6	·	·
CCCCn1c(NC(=O)c2ccc(Br)o2)c(S(=O)(=O)c2ccccc2)c2nc3ccccc3nc21	-2	-33	-1	94	46*	0.88	22*
O=C(NC1(O)C(=O)c2ccccc2C1=O)c1c(Cl)cccc1Cl	·	-7	4	·	20*	·	41*
CCCCN(C)CCNC(=O)CCNC(=O)Cn1ccc2ccccc2c1=O	-28	0	5	103	1	0.92	·
O=C1NN(c2ccc(F)c(Cl)c2)C(=O)/C1=C\c1cccc(OC(=O)c2cccs2)c1	8	2	-1	102	16*	1.1	15
COC(=O)c1ccccc1NC(=S)NC(=O)c1ccccc1	11	-4	2	108	26*	0.91	21*
Cc1cccn2c(=O)c(/C=N/O)c(NCc3ccccc3)nc12	·	-1	6	·	2	·	·

Compound activity as filed in PubChem BioAssay.
